Rad51 HR inh: blocks human Rad51 in homologous recombination; Q06609; hRad51 DNA strand exchange, fluorescence dequenching; inhibition, % at 10 µM; 0.085% of 200,000 active; AID 1385;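 active = inhibition above 40% at the single screening dose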;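 note: 0% = DMSO control wells and 100% = blanks with heterologous ssDNA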
Target sequence (Q06609 whole entry, looked up): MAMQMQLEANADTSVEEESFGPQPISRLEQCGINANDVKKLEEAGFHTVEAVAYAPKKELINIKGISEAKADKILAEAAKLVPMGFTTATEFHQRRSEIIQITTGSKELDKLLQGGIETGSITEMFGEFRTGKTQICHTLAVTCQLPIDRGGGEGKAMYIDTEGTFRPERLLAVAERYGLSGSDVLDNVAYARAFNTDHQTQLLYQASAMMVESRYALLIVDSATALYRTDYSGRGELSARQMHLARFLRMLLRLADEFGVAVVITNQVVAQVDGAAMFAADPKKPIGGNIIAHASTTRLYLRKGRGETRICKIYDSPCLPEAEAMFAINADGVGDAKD
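System: human Rad51 nucleoprotein filaments preassembled on unlabelled ssDNA. Reagent: labelled 47-mer dsDNA for strand exchange. Schedule: 30-min compound preincubation and 15-min exchange, both room temperature. Measured by: FRET fluorescence dequenching, excitation 485 nm, emission 520 nm. Read-out: Fluorescence-based percent inhibition, control- and blank-normalised. Benchmarks: plate controls and plate blanks.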
CHOP inhibitor: blocks CHOP induction under ER stress | CHO-K1 CHOP-promoter luciferase, tunicamycin-induced, 15-18 h | inhibition, % at 10 µM | 3.8% of 220,000 active | AID 2732;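 active = compounds that reduced the stress-induced luciferase reporter signal by more than about 70% of percent inhibition, limit read from the data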;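 note: 0% = tunicamycin plus vehicle and 100% = wells without tunicamycin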
PKD1 kinase inh: blocks activity of human protein kinase D1; Q15139; PKD1 kinase fluorescence polarization assay; inhibition, % (concentration not given with the values); 0.056% of 200,000 active; AID 797
Lmaj promast: inhibitors of Leishmania major promastigote growth; Leishmania major promastigotes, resazurin fluorescence viability; inhibition, % at 10 µM; 9% of 200,000 active;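 note: promastigotes grown with compound for 44 hours at 28 °C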
Arbovirus inh: blocks arbovirus infection; arbovirus infection cell-based antiviral screen; AID 1251; 0.37% of 200,000 active; inhibition, % at 10 µM; in the data active = inhibition above about 30%
Wee1 degr inh: human Wee1 degradation inhibition, primary screen; reporter increase, % at 5 µM; HeLa Luc-Wee1K328M stability, luciferase luminescence; 100% = proteasome inhibitor MG132 effect; 1.2% of 220,000 active; P30291;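 active = activation above the mean of all tested compounds plus 3 SD, set per screening run, cut at about 8.8% in these data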;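 note: cells exposed to compound for 20 h before luminescence read; 0% = DMSO alone and 100% = MG132 at 30 µM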
An asterisk follows results filed as active; · = not tested or not shown. The list is not random: actives were taken first. Their share in the collection is about 12%. Cut-off read from the data, not from the text of the source, unless noted: active = inhibition above about 50%; inactive = the rest.

SMILES	Rad51 HR inh	CHOP inhibitor	PKD1 kinase inh	Lmaj promast	Arbovirus inh	Wee1 degr inh
Cc1ccsc1C(=O)NNC(=O)C1C2C=CC(C2)C1C(=O)O (stereo unspecified)	4.9	10.8	1.3	-11.1	2.5	10.2*
O=C(CN1CCN(Cc2ccccc2)CC1)Nc1ccc(S(=O)(=O)N2CCOCC2)cc1	-2.6	-1.4	-10.8	-4.8	-0.8	0.1
CCOC(=O)c1c(NC(=O)COC(=O)Cn2c(C)nc3ccccc32)sc2c1CCCC2	·	73.8*	-14.9	39.9	-1.2	-1.1
CCOC(=O)C1(CCOC)CCN(Cc2nc(-c3cccs3)oc2C)CC1	-29.2	17.8	-7.9	1.6	0.3	3.2
Clc1ccccc1OCCn1ccnc1	-7.0	-20.4	0.5	0.0	7.1	0.0
COc1cc(NC(=O)C2CCCCC2)c(OC)cc1NC(=O)CN1CCCCC1	9.9	36.0	6.7	24.1	-20.2	0.7
Clc1ccc(CN2CCN(/N=C/c3ccco3)CC2)cc1	-25.0	-8.7	6.3	-1.2	9.8	-2.0
NS(=O)(=O)c1ccc(CNC(=S)NC2CC2)cc1	·	-1.2	-6.9	1.1	0.2	-0.3
COCCCn1c(SCC(=O)NCc2ccco2)nc2sc3c(c2c1=O)CCC3	-4.2	-9.9	-13.8	50.6*	9.3	-2.4
CN(C)CC/C=C1\c2ccccc2Sc2ccc(Cl)cc21	-3.6	26.0	2.0	64.2*	-44.2	-1.0
O=C(N/N=C/c1ccc(N2CCOCC2)s1)c1ccccc1Cl	-8.8	-11.5	3.7	-6.7	4.1	2.7
O=C(c1ccc(S(=O)(=O)N2CCCCCC2)cc1)N(c1ccccn1)C1CCCCC1	-3.8	21.5	-0.8	55.8*	-1.5	-1.5
OCCN1CCN(Cc2cc(Br)cc(Br)c2O)CC1	-1.1	-14.6	-16.9	8.2	-6.0	1.4
O=C(O)/C=C/c1ccc(S(=O)(=O)NCc2cccnc2)cc1	3.2	-9.8	·	·	·	1.4
FC(F)(F)c1cc(-c2ccccc2)nc(N2CCOCC2)n1	-1.3	89.8*	1.6	1.2	10.5	-1.2
CCOC(=O)c1ccc(NC(=S)NC(=O)COc2ccccc2)cc1	0.5	51.3	-10.4	-6.5	-4.0	-4.1
CCCc1ccc(-c2cc(C(=O)NCCc3ccc(S(N)(=O)=O)cc3)c3ccccc3n2)cc1	-0.1	10.9	4.5	18.5	-1.7	2.4
COCCOc1ccc(C(F)(F)F)cc1Nc1nc2ccccc2o1	·	87.5*	-6.9	6.3	-5.6	2.0
COc1cccc(NC(=O)CN(c2ccc([N+](=O)[O-])cc2)S(=O)(=O)c2ccccc2)c1	·	11.7	-0.7	97.6*	12.2	-0.7
C1CCC(n2nnnc2CN2CCN(C3CCCC3)CC2)CC1	6.1	2.8	-8.2	89.6*	-5.3	-2.3
COc1ccccc1OCC(=O)NCCCn1ccnc1	-11.0	4.7	-0.2	1.3	6.0	-6.0
CC(C(=O)Nc1ccc2c(c1)OCO2)N1CCN(C)CC1 (stereo unspecified)	-5.8	11.6	·	·	·	-1.8
Cc1nnc(SCC(=O)NCCc2ccccc2)s1	2.1	-7.6	-2.8	-4.5	-34.7	1.7
CC(C)COc1ccc(C(=O)Nc2ccc(SC(F)F)cc2)cc1	7.8	9.5	-9.7	52.4*	-1.8	0.1
COc1ccc(-c2cc(C(F)F)n3ncc(C(=O)N4CCN5CCCC5C4)c3n2)cc1 (stereo unspecified)	3.8	39.9	-4.3	59.5*	8.8	-1.2
SMILES	Rad51 HR inh	CHOP inhibitor	PKD1 kinase inh	Lmaj promast	Arbovirus inh	Wee1 degr inh
CCC(C)NC(=S)Nc1ccc2nc(N3CCN(CC)CC3)cc(C)c2c1 (stereo unspecified)	15.1	-15.5	-4.8	94.2*	-11.4	2.5
O=C(N=Nc1c(O)n(Cc2ccccc2)c2ccccc12)c1ccc(O)cc1	-1.5	36.4	-4.8	90.7*	-28.7	-1.4
CCc1ccc(/C=N/NC(=O)c2cc(C3CC3)nc3ccccc23)s1	-2.4	24.0	-7.1	15.1	-7.9	10.5*
CCC(C)CCCCNC1=NCCS1 (stereo unspecified)	1.5	13.1	-4.6	47.2	4.2	-3.9
CC(O)[C@@H](C(=O)N1CCNCC1)n1cc(CCCCN)nn1 (stereo partly specified)	1.7	28.0	-2.7	-3.7	8.9	-3.5
CC(O)COc1ccc(/C(=N/O)c2ccccc2)cc1 (stereo unspecified)	-1.0	7.2	4.2	-6.2	7.3	-1.3
CCOC(=O)c1cnc2c(N=Nc3ccccc3)c(N)nn2c1N	-11.9	19.7	-0.8	68.0*	-5.3	-0.1
CCOC(=O)c1cnc2c(-c3ccccc3)cnn2c1N	-6.4	80.4*	6.2	5.6	9.1	1.9
CCOC(=O)N1CCN(C(=O)CSCC(=O)Nc2nc(-c3ccc(-c4ccccc4)cc3)cs2)CC1	-0.5	85.2*	-9.9	23.1	-21.3	-2.2
Cc1cc2cc(CN(CCN(C)C)C(=S)NCc3ccco3)c(=O)[nH]c2cc1C	-10.4	-0.3	5.1	12.8	-14.1	0.6
COC1(C)CC2C(CC1OC(=O)c1cc([N+](=O)[O-])cc([N+](=O)[O-])c1)C2(C)C (stereo unspecified)	-5.5	22.5	3.1	100.3*	2.0	0.5
O=C(C1=NNCC1c1ccccc1)C1OC1c1ccccc1 (stereo unspecified)	-0.8	-9.3	·	·	·	2.0
Cn1nccc1C(=O)Nc1ccn(C23CC4CC(CC(C4)C2)C3)n1	5.8	35.3	-0.5	52.9*	-3.3	2.5
COc1ccc(CCNCC(O)COc2cccc(Br)c2)cc1OC (stereo unspecified)	8.0	14.7	·	·	·	6.8
O=C(NNc1nc2ccccc2s1)c1ccccc1F	0.3	8.3	0.4	3.6	-18.2	-1.6
c1ccc(-c2ccccc2OCCCN2CCOCC2)cc1	·	28.7	-8.3	39.9	-2.3	-2.4
COc1cccc2[nH]c3c(N4CCC(C)CC4)ncnc3c12	-2.4	29.7	6.9	94.0*	8.8	0.5
Cc1cccc(-c2nsc(SCC(=O)Nc3nccs3)n2)c1	5.2	87.4*	-12.7	-0.2	-8.2	0.6
CCCN1C(=O)C(Cc2nc3ccccc3c(=O)n2-c2ccccc2)c2ccccc21 (stereo unspecified)	0.9	8.6	2.7	89.2*	-4.9	-1.4
COc1cc(CNn2nnnc2N)cc(Br)c1OCC(=O)NC(C)(C)C	1.1	12.2	-1.8	-0.9	9.6	-1.3
CC(NCC(O)COc1ccc(S(=O)(=O)N2CCOCC2)cc1)c1ccccc1 (stereo unspecified)	1.3	25.9	6.4	30.5	6.5	3.7
O=C(O)c1ccccc1N/N=C\c1ccnc2ccccc12	0.8	32.0	5.8	-4.8	31.2*	-1.7
c1ccc(CN2CCN(c3ncnc4c3[nH]c3ccccc34)CC2)cc1	-8.9	87.0*	-14.2	89.3*	-9.8	-2.6
CC1=NNC(=O)/C1=C\c1cn(-c2ccccc2)nc1-c1ccccc1	-2.8	108.0*	-0.9	100.4*	-28.7	-2.4
Cc1cc(C(=O)CSc2n[nH]c(N)n2)c(C)n1-c1ccc2c(c1)OCO2	0.9	27.2	-2.9	59.9*	-0.9	-3.1
Cc1cc([N+](=O)[O-])cc(/C=N\NC(=O)C2COc3ccccc3O2)c1O (stereo unspecified)	9.6	25.1	·	·	·	-4.6

Screening data as filed in PubChem BioAssay.
